From PubChem BioAssay
HTRA1 inhibitor: HTRA1 (human) protease inhibition. AID 504803. Q92743. actives 0.5% (n = 340,000). inhibition, % at 5.96 µM. recombinant HTRA1, FP-rhodamine activity-based probe, fluorescence polarization; in the data active = inhibition above about 36%;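 note: 0% = enzyme with DMSO and 100% = wells lacking enzyme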
ABHD4 inh: ABHD4 (mouse) inhibition, primary FP screen | Q8VD66 | purified mABHD4, FP-Rh probe fluorescence polarization | inhibition, % at 8.92 µM | actives 0.54% (n = 370,000);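 active = inhibition exceeding the mean over every tested compound plus 3 SD, cut at about 30% in these data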;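 note: 0% = plate median of compound wells and 100% = S159A mutant with DMSO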
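Assay system: wild-type mouse ABHD4 protein; compound: single nominal dose of 8.92 µM, 0.89% DMSO final; schedule: 45 min + 60 min at 25 °C; measured by: FP readout, ex 525 nm / em 598 nm; evaluation: % inhibition of FP-Rh probe binding versus controls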
TCR CD3 inh: blocks the human TCR-CD3 interaction; actives 0.37% (n = 360,000); TAMRA-labeled TCR probe fluorescence, biochemical; AID 651800; inhibition, % at 9.4 µM; in the data active = inhibition above about 19%;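 note: recombinant mutant TCR 2C K166C tagged with TAMRA read by polarization; 0% = receptor in buffer alone and 100% = receptor with positive control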
SIAE inh: human SIAE inhibition, primary screen | Q9HAT2 | SIAE FP-Rh probe binding, fluorescence polarization | inhibition, % at 9.66 µM | actives 0.69% (n = 370,000) | AID 1053197;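 active = inhibition above a cutoff: mean of compounds within the control limits plus 3 SD of those, cut at about 17% in these data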;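 note: 0% = plate median of compound wells and 100% = probe without SIAE protein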
DAGLB inh: blocks human DAGLB lipase activity. Q8NCG7. inhibition, % at 5.17 µM. actives 0.059% (n = 340,000). HEK293T DAGLB membrane lysate, EnzChek fluorogenic substrate; in the data active = inhibition above about 34%;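 note: 0% = enzyme with vehicle and 100% = wells lacking enzyme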
Target sequence (Q8NCG7 whole entry, looked up): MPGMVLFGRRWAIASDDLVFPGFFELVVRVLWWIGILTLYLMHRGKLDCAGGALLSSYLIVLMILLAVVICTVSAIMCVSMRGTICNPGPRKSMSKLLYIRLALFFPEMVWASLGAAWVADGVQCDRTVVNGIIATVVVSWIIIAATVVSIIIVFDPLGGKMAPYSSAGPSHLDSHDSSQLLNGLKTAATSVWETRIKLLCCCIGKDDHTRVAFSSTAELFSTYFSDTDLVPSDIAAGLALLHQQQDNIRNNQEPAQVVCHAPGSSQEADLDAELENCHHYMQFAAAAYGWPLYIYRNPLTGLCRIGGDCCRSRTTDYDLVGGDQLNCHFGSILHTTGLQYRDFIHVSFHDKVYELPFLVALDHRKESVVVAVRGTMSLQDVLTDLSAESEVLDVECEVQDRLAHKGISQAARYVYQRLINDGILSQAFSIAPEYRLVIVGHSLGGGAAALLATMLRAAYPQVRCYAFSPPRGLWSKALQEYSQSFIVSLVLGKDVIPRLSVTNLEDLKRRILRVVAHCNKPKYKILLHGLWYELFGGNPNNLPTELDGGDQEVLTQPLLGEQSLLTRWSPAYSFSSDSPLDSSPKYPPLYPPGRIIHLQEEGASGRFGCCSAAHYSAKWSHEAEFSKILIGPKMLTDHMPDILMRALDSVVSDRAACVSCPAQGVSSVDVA
ABHD4 confirm: ABHD4 (mouse) inhibition, FP confirmation. actives 55% (n = 1,800). AID 720658. purified mABHD4, FP-Rh probe fluorescence polarization. inhibition, % at 8.92 µM. shares compounds with ABHD4 inh;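 active = mean inhibition across replicates above the hit cutoff set in the primary screen, cut at about 30% in these data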;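 note: 0% = wild-type ABHD4 with DMSO and 100% = catalytically dead S159A mutant with DMSO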
The depositor's hits bear a star; nt = no result shown. The list is not random: actives were taken first. Their share in the collection is about 1.6%.

SMILES | HTRA1 inhibitor | ABHD4 inh | TCR CD3 inh | SIAE inh | DAGLB inh | ABHD4 confirm
CC1(C)Nc2ccc(O)cc2-c2c1ssc2=S | 19.8 | 36.6* | -4.4 | 2.7 | 17.9 | 32.5*
Clc1ccc(-n2c(Cc3cccs3)nnc2SC/C=C/c2ccccc2)cc1 | nt | -1.6 | nt | -2.5 | nt | nt
O=C(CNc1ccc2ccccc2c1)N/N=C/c1ccccn1 | nt | 39.3* | -2.2 | 14.8 | nt | 12.0
N#Cc1cccc(NC(=O)Nc2cccs2)c1 | 0.2 | -2.8 | -11.8 | 10.4 | 2.7 | nt
COC(=O)[C@@H](NCc1ccc(B(O)O)cc1)C(C)C | -3.1 | 48.2* | 3.7 | -5.5 | -5.5 | 35.9*
CCCCc1c(Cc2cccc(F)c2)ncn1CCc1ccccc1OC | nt | 19.2 | 2.9 | 9.1 | nt | nt
O=c1c2cc3c(=O)n(-c4ccccc4O)c(=O)c3cc2c(=O)n1-c1ccccc1O | 19.8 | 29.6* | 6.3 | 7.2 | 2.2 | 2.2
COc1cc(N(C(C)=O)c2ccc(O)c(C(=O)O)c2)c2ncccc2c1 | 16.2 | 31.3* | 15.2 | 12.6 | -2.0 | 47.2*
Cc1ccc(S(=O)(=O)Nc2cccnc2Oc2ccc(Cl)cc2)cc1 | -1.1 | -7.2 | -8.6 | -3.2 | -5.0 | nt
COC(=O)CCCC1=CC2=CC(=O)C(C)(OC(=O)c3cccs3)C(=O)C2=CN1Cc1ccco1 (stereo not drawn) | 15.8 | 31.5* | 5.5 | 13.1 | 4.7 | 14.0
COc1ccccc1NC(=O)COC(=O)c1cc2ccccc2cc1O | 5.4 | -4.8 | 0.5 | 0.7 | -5.0 | nt
COc1cc2c(c(OC)c1)C(=O)O[C@H](C)C[C@@H]1O[C@H]1CCCCC(=O)C2 | nt | 1.1 | nt | -1.5 | nt | nt
CCCc1ccc(-c2cc(NC(=O)Cc3c(C)[nH]c4ccccc34)ccc2Nc2cccnc2)cc1 | nt | 25.1 | -3.1 | 8.9 | nt | nt
COc1ccc2nc(Nc3nc(C)c(C(C)=O)s3)sc2c1 | 14.9 | 35.1* | 1.2 | 5.1 | 2.0 | 54.1*
CC(=O)NC(c1cccs1)c1cc(F)c2cccnc2c1O (stereo not drawn) | 35.3 | 9.0 | 10.3 | 7.2 | 2.2 | nt
CC(=O)c1ccc(NC(=O)CSc2nnc(-c3ccco3)c(-c3ccco3)n2)cc1 | 20.0 | 45.1* | 3.0 | 7.9 | -0.7 | 29.5*
O=C(Nc1nccs1)C1CC=CCC1 (stereo not drawn) | -10.3 | 6.3 | -1.1 | 2.8 | 0.3 | nt
CC1(C)CC(=O)C=C(C#CC2CC2)C1 | nt | 4.1 | 3.4 | -1.2 | nt | nt
C=CCN1CC(COCCCC)Oc2ccc(Cl)cc2S1(=O)=O (stereo not drawn) | nt | 13.3 | 1.3 | 0.9 | nt | nt
O=S(=O)(CC1NCCc2ccccc21)NCCc1ccccc1 (stereo not drawn) | nt | 0.2 | nt | 1.8 | nt | nt
CCc1ccc(Nc2n[n+](-c3ccccc3)c(-c3c(Cl)cccc3Cl)s2)cc1 | 31.9 | 41.5* | 4.2 | 11.0 | 19.6 | 46.7*
NC(=S)N=Nc1c(O)[nH]c2ccc(F)cc12 | 6.7 | 9.0 | -2.5 | -4.4 | 2.9 | nt
O=C(NNC(=S)NC1CCCCC1)c1sc2ccccc2c1Cl | 8.7 | 30.9* | 6.4 | 12.4 | 12.9 | 21.9
CN1CCCCC(NC(=O)C23CC4CC(CC(C4)C2)C3)C1=O (stereo not drawn) | nt | 2.6 | -1.1 | -7.3 | nt | nt
COc1cc(Cl)cc(C(c2c(C(=O)O)[nH]c3ccccc23)c2c(C(=O)O)[nH]c3ccccc23)c1O | 1.6 | 42.6* | 12.2 | 6.8 | 15.0 | 55.2*
SMILES | HTRA1 inhibitor | ABHD4 inh | TCR CD3 inh | SIAE inh | DAGLB inh | ABHD4 confirm
O=C(NNc1nc2ccccc2s1)Nc1ccc(F)cc1 | 7.0 | 38.0* | -0.4 | 12.5 | -0.9 | 0.8
COCCCNC(=S)NNC(=O)c1ccccn1 | 1.6 | 39.2* | -0.5 | 2.8 | -6.1 | 43.8*
COc1cccc2sc(NN)nc12 | 28.2 | 91.7* | -2.2 | 0.1 | 5.9 | 43.6*
COC(=O)C1=C(C)N(Cc2ccc(C(F)(F)F)cc2)C(=NCc2ccccc2)NC1c1ccc(C(F)(F)F)cc1 (stereo not drawn) | nt | 30.9* | 1.6 | 2.6 | nt | 39.5*
COc1ccc(N=C2NC(=O)/C(=C/c3ccco3)S2)cc1 | 14.2 | 33.1* | 4.5 | 13.8 | 5.5 | -9.7
CC(C)(C)c1nc2sc3c(c2c(=O)o1)CCCC3 | -1.7 | -1.7 | -0.7 | 4.8 | -0.9 | nt
CCCC(C(=O)O)N1C(=O)/C(=C2\C(=O)N(C)c3ccccc32)SC1=S (stereo not drawn) | 3.1 | 41.0* | 1.5 | 11.8 | 0.4 | 58.4*
CC(C)N1CC2(CC(c3ccccc3C(F)(F)F)=NO2)CN1C(=O)c1ccco1 (stereo not drawn) | 4.6 | 30.7* | 9.5 | -1.9 | -1.6 | 21.3
COc1ccc(CCNC(=O)c2ccccc2NS(=O)(=O)c2cc(C(=O)O)ccc2OC)cc1 | -4.3 | 33.3* | -5.3 | -13.7 | -2.3 | 23.8
Cn1c(CNc2ccc(O)cc2)nc2ccccc21 | 5.2 | 57.5* | 10.3 | 8.3 | -4.1 | -0.4
O=C1C=C(c2ccccc2)C(=O)N1Nc1ccccc1 | -0.3 | 30.8* | 2.0 | 1.4 | -1.8 | 23.7
CC(C)C[C@@H]1NC(=O)[C@H]2C[C@@]3(C)c4ccccc4N[C@H]3N2C1=O | nt | 5.7 | nt | 2.9 | nt | nt
CC(C)N1CC2(CC(c3ccccc3C(F)(F)F)=NO2)CN1C(=O)c1ccc(C(C)(C)C)cc1 (stereo not drawn) | -27.2 | 52.8* | -5.3 | -6.7 | -9.2 | 43.1*
Nc1ccc(C(=O)Nc2ccc3c(O)cc(S(=O)(=O)O)cc3c2)cc1 | 6.5 | 35.8* | 6.6 | -15.8 | 2.3 | 24.5
COC(=O)C1=C(C)N(Cc2ccc(C(F)(F)F)cc2)C(=NCc2ccccc2)NC1c1ccccc1 (stereo not drawn) | nt | 33.2* | -3.2 | -11.8 | nt | 48.2*
COc1cc(/C=C2/NC(=O)N(c3cccc(Cl)c3)C2=O)ccc1O | -3.1 | -1.2 | -3.7 | -14.1 | -2.2 | nt
COC(=O)[C@@H](Cc1c[nH]c2ccccc12)NCc1cccc(B(O)O)c1 | 11.4 | 67.1* | 6.0 | 2.7 | -4.0 | 61.3*
O=C(N/N=C/c1ccc(-c2ccccc2Cl)o1)c1ccccc1 | -18.9 | -7.4 | 2.0 | 6.3 | -2.8 | nt
Cc1n[nH]c(=S)n(NC(=O)/C=C/C(=O)Nn2c(=S)[nH]nc(C)c2=O)c1=O | 16.7 | 37.7* | 18.0 | -4.8 | -0.2 | 9.3
Cc1ccc(-c2cc(C(=O)NN=Cc3cccc4ccccc34)[nH]n2)cc1C | nt | -72.0 | nt | -42.7 | nt | nt
COC(=O)C1=C(C)N(Cc2ccccc2)C(=NCc2cccc(C(F)(F)F)c2)N[C@H]1c1cccc(F)c1 | -35.3 | 37.5* | 2.7 | -1.1 | -3.5 | 44.0*
CCCCSCCCNC(=O)CS(=O)Cc1nc(-c2cccc(C)c2)oc1C (stereo not drawn) | -7.9 | -4.6 | 12.4 | 5.0 | -2.4 | nt
Cc1ccc(-c2csc(NS(=O)(=O)c3cccc(F)c3)n2)o1 | 14.5 | 30.2* | 5.6 | -11.6 | 12.2 | 25.9
CC(=O)N1CCN(c2ccc(NCc3ccc(C)s3)cc2)CC1 | 24.4 | 21.9 | -3.1 | 16.5 | 5.8 | nt
